According to ChEMBL document CHEMBL1932999, “Increased susceptibility to resveratrol of Helicobacter pylori strains isolated from patients with gastric carcinoma” (2011):

Columns and labels:
[1] = tested on: Helicobacter pylori; assay: Antibacterial activity against CagA-expressing Helicobacter pylori 10Kb isolated from gastric carcinoma patient after 48 hrs compound exposure followed by incubation on Columbia-blood agar plate for 3 to 5 days; format: functional
Outline: (§1)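 Compound dissolved in water with 4% DMSO, filter-sterilized, and serially twofold diluted in Brucella broth with 10% bovine fetal serum. Inoculum from 48 h microaerobic Brucella agar-BFS cultures, added at approximately 10^6 CFU/mL final. Broth incubated microaerobically at 37 °C for 24 or 48 h, then each dilution subcultured onto Columbia-blood agar. MBC is the lowest concentration with no growth on subculture. Triplicate; mean ± SD.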

[2] = tested on: Helicobacter pylori; assay: Antibacterial activity against CagA-expressing Helicobacter pylori 17C7 isolated from gastric carcinoma patient after 48 hrs compound exposure followed by incubation on Columbia-blood agar plate for 3 to 5 days; format: functional; outline: as §1
[3] = tested on: Helicobacter pylori; assay: Antibacterial activity against CagA-expressing Helicobacter pylori 4Cb isolated from gastric carcinoma patient after 48 hrs compound exposure followed by incubation on Columbia-blood agar plate for 3 to 5 days; format: functional; outline: as §1
[4] = tested on: Helicobacter pylori; assay: Antibacterial activity against CagA-expressing Helicobacter pylori 3Cb isolated from gastric carcinoma patient after 48 hrs compound exposure followed by incubation on Columbia-blood agar plate for 3 to 5 days; format: functional; outline: as §1
[5] = tested on: Helicobacter pylori; assay: Antibacterial activity against CagA-expressing Helicobacter pylori 1C1 isolated from gastric carcinoma patient after 48 hrs compound exposure followed by incubation on Columbia-blood agar plate for 3 to 5 days; format: functional; outline: as §1
[6] = tested on: Helicobacter pylori; assay: Bactericidal activity against CagA-deficient Helicobacter pylori G50 isolated from chronic gastritis patient compound exposure followed by incubation on Columbia-blood agar plate for 3 to 5 days; format: functional, organism-based; settings: TDE = time-dependent effect
Outline: (§2)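 Broth microdilution MBC against clinical H. pylori isolates (cagA by PCR; stocks kept frozen in Columbia broth with 20% glycerol). Compound dissolved in water with 4% DMSO, filter-sterilized, double diluted in Brucella broth with 10% fetal bovine serum. Inoculum about 10^6 CFU/mL from 48 h microaerobic Brucella agar-BFS cultures. Plates held microaerobically at 37 °C for 24 and 48 h. Each well was then spotted onto Columbia-blood agar for 3-5 days. MBC is the lowest concentration giving no regrowth. Triplicate, mean ± SD.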

[7] = tested on: Helicobacter pylori; assay: Bactericidal activity against CagA-deficient Helicobacter pylori G21b isolated from chronic gastritis patient compound exposure followed by incubation on Columbia-blood agar plate for 3 to 5 days; format: functional, organism-based; settings: TDE = time-dependent effect; outline: as §2
[8] = tested on: Helicobacter pylori; assay: Bactericidal activity against CagA-deficient Helicobacter pylori G12 isolated from chronic gastritis patient compound exposure followed by incubation on Columbia-blood agar plate for 3 to 5 days; format: functional, organism-based; settings: TDE = time-dependent effect; outline: as §2
[9] = tested on: Helicobacter pylori; assay: Bactericidal activity against CagA-expressing Helicobacter pylori CCUG17874 isolated from chronic gastritis patient compound exposure followed by incubation on Columbia-blood agar plate for 3 to 5 days; format: functional, organism-based; settings: TDE = time-dependent effect; outline: as §2
[10] = tested on: Helicobacter pylori; assay: Bactericidal activity against CagA-expressing Helicobacter pylori 328 isolated from chronic gastritis patient compound exposure followed by incubation on Columbia-blood agar plate for 3 to 5 days; format: functional, organism-based; settings: TDE = time-dependent effect; outline: as §2
[11] = tested on: Helicobacter pylori; assay: Bactericidal activity against CagA-expressing Helicobacter pylori G27 isolated from chronic gastritis patient compound exposure followed by incubation on Columbia-blood agar plate for 3 to 5 days; format: functional; settings: TDE = time-dependent effect; outline: as §2
[12] = tested on: Helicobacter pylori; assay: Bactericidal activity against CagA-expressing Helicobacter pylori Ma01 isolated from chronic gastritis patient compound exposure followed by incubation on Columbia-blood agar plate for 3 to 5 days; format: functional, organism-based; settings: TDE = time-dependent effect; outline: as §2
[13] = tested on: Helicobacter pylori; assay: Bactericidal activity against CagA-expressing Helicobacter pylori SI10 isolated from chronic gastritis patient compound exposure followed by incubation on Columbia-blood agar plate for 3 to 5 days; format: functional, organism-based; settings: TDE = time-dependent effect; outline: as §2
[14] = tested on: Helicobacter pylori; assay: Bactericidal activity against CagA-expressing Helicobacter pylori G39 isolated from chronic gastritis patient compound exposure followed by incubation on Columbia-blood agar plate for 3 to 5 days; format: functional, organism-based; settings: TDE = time-dependent effect; outline: as §2
[15] = tested on: Helicobacter pylori; assay: Antibacterial activity against CagA-expressing Helicobacter pylori 3Cb isolated from gastric carcinoma patient after 24 hrs compound exposure followed by incubation on Columbia-blood agar plate for 3 to 5 days; format: functional; outline: as §1
[16] = tested on: Helicobacter pylori; assay: Antibacterial activity against CagA-expressing Helicobacter pylori 1C1 isolated from gastric carcinoma patient after 24 hrs compound exposure followed by incubation on Columbia-blood agar plate for 3 to 5 days; format: functional; outline: as §1
[17] = tested on: Helicobacter pylori; assay: Antibacterial activity against CagA-deficient Helicobacter pylori G50 isolated from chronic gastritis patient after 48 hrs compound exposure followed by incubation on Columbia-blood agar plate for 3 to 5 days; format: functional; outline: as §1
[18] = tested on: Helicobacter pylori; assay: Antibacterial activity against CagA-deficient Helicobacter pylori G21b isolated from chronic gastritis patient after 48 hrs compound exposure followed by incubation on Columbia-blood agar plate for 3 to 5 days; format: functional; outline: as §1
[19] = tested on: Helicobacter pylori; assay: Antibacterial activity against CagA-deficient Helicobacter pylori G12 isolated from chronic gastritis patient after 48 hrs compound exposure followed by incubation on Columbia-blood agar plate for 3 to 5 days; format: functional; outline: as §1
[20] = tested on: Helicobacter pylori; assay: Antibacterial activity against CagA-expressing Helicobacter pylori MD6 isolated from chronic gastritis patient after 48 hrs compound exposure followed by incubation on Columbia-blood agar plate for 3 to 5 days; format: functional; outline: as §1
[21] = tested on: Helicobacter pylori; assay: Antibacterial activity against CagA-expressing Helicobacter pylori G27 isolated from chronic gastritis patient after 48 hrs compound exposure followed by incubation on Columbia-blood agar plate for 3 to 5 days; format: functional; outline: as §1
[22] = tested on: Helicobacter pylori; assay: Antibacterial activity against CagA-expressing Helicobacter pylori SI10 isolated from chronic gastritis patient after 48 hrs compound exposure followed by incubation on Columbia-blood agar plate for 3 to 5 days; format: functional; outline: as §2
[23] = tested on: Helicobacter pylori; assay: Antibacterial activity against CagA-expressing Helicobacter pylori G39 isolated from chronic gastritis patient after 48 hrs compound exposure followed by incubation on Columbia-blood agar plate for 3 to 5 days; format: functional; outline: as §1
[24] = tested on: Helicobacter pylori; assay: Antibacterial activity against CagA-expressing Helicobacter pylori 18K7 isolated from gastric carcinoma patient after 48 hrs compound exposure followed by incubation on Columbia-blood agar plate for 3 to 5 days; format: functional; outline: as §1
[25] = tested on: Helicobacter pylori; assay: Antibacterial activity against CagA-deficient Helicobacter pylori NS23 isolated from chronic gastritis patient after 24 hrs compound exposure followed by incubation on Columbia-blood agar plate for 3 to 5 days; format: functional; outline: as §1
[26] = tested on: Helicobacter pylori; assay: Antibacterial activity against CagA-deficient Helicobacter pylori G12 isolated from chronic gastritis patient after 24 hrs compound exposure followed by incubation on Columbia-blood agar plate for 3 to 5 days; format: functional; outline: as §1
[27] = tested on: Helicobacter pylori; assay: Antibacterial activity against CagA-deficient Helicobacter pylori G204 isolated from chronic gastritis patient after 24 hrs compound exposure followed by incubation on Columbia-blood agar plate for 3 to 5 days; format: functional; outline: as §1
[28] = tested on: Helicobacter pylori; assay: Antibacterial activity against CagA-expressing Helicobacter pylori CCUG17874 isolated from chronic gastritis patient after 24 hrs compound exposure followed by incubation on Columbia-blood agar plate for 3 to 5 days; format: functional; outline: as §1
[29] = tested on: Helicobacter pylori; assay: Antibacterial activity against CagA-expressing Helicobacter pylori G27 isolated from chronic gastritis patient after 24 hrs compound exposure followed by incubation on Columbia-blood agar plate for 3 to 5 days; format: functional; outline: as §1
[30] = tested on: Helicobacter pylori; assay: Antibacterial activity against CagA-expressing Helicobacter pylori Ma01 isolated from chronic gastritis patient after 24 hrs compound exposure followed by incubation on Columbia-blood agar plate for 3 to 5 days; format: functional; outline: as §1
[31] = tested on: Helicobacter pylori; assay: Antibacterial activity against CagA-expressing Helicobacter pylori SI10 isolated from chronic gastritis patient after 24 hrs compound exposure followed by incubation on Columbia-blood agar plate for 3 to 5 days; format: functional; outline: as §2
[32] = tested on: Helicobacter pylori; assay: Antibacterial activity against CagA-expressing Helicobacter pylori 18K7 isolated from gastric carcinoma patient after 24 hrs compound exposure followed by incubation on Columbia-blood agar plate for 3 to 5 days; format: functional; outline: as §1
[33] = tested on: Helicobacter pylori; assay: Antibacterial activity against CagA-expressing Helicobacter pylori 17C7 isolated from gastric carcinoma patient after 24 hrs compound exposure followed by incubation on Columbia-blood agar plate for 3 to 5 days; format: functional; outline: as §1

Oc1ccc(/C=C/c2cc(O)cc(O)c2)cc1 [RESVERATROL]
80 µg/mL: MBC [5] | MBC [16]
320 µg/mL: MBC [23]
589 µg/mL: MBC [28] | MBC [30] | MBC [31]
37 µg/mL: MBC [2] | MBC [33]
40 µg/mL: MBC [4] | MBC [15]
295 µg/mL: MBC [17] | MBC [18] | MBC [20] | MBC [21] | MBC [22] | MBC [29]
147 µg/mL: MBC [1] | MBC [3] | MBC [24] | MBC [25] | MBC [32]
324 µg/mL: MBC [19]
648 µg/mL: MBC [26] | MBC [27]
active: Activity [6] tde | Activity [7] tde | Activity [8] tde | Activity [9] tde | Activity [10] tde | Activity [11] tde | Activity [12] tde | Activity [13] tde | Activity [14] tde
